Laboratory results taken from ChEMBL document CHEMBL6182837, “Discovery and biological evaluation of nitrofuranyl-pyrazolopyrimidine hybrid conjugates as potent antimicrobial agents targeting Staphylococcus aureus and methicillin-resistant S. aureus” (RSC Med Chem, 2025).
Converted amounts (≈) assume the structure as drawn. The source made the active and inactive calls. The rule behind the calls is not given here.

Key:
Staphylococcus aureus [1] = experiment: Inhibition of biofilm formation of Staphylococcus aureus ATCC 29213 at 0.5 times MIC incubated for 27 hrs by absorbance based method; assay type: functional, organism-based
Staphylococcus aureus [2] = experiment: Inhibition of biofilm formation of methicillin-resistant Staphylococcus aureus ATCC 15187 at 0.5 times MIC incubated for 27 hrs by absorbance based method; assay type: functional, organism-based
Staphylococcus aureus [3] = experiment: Disruption of pre-formed biofilms of Staphylococcus aureus ATCC 29213 at 4 to 6 times MIC incubated for 24 hrs by absorbance based method relative to control; assay type: functional
Staphylococcus aureus [4] = experiment: Antibacterial activity against Ciprofloxacin-sensitive Staphylococcus aureus […] by Alamar blue staining based analysis; assay type: functional
Staphylococcus aureus [5] = experiment: Antibacterial activity against Staphylococcus aureus SA-1199B overexpressing NorA by Alamar blue staining based analysis; assay type: functional
Staphylococcus aureus [6] = experiment: Antibacterial activity against Staphylococcus aureus SA-K2191 overexpressing MsrA by Alamar blue staining based analysis; assay type: functional
Staphylococcus aureus [7] = experiment: Antibacterial activity against Staphylococcus aureus SA-K2192 overexpressing TetK by Alamar blue staining based analysis; assay type: functional
Staphylococcus aureus [8] = experiment: Disruption of pre-formed biofilms of methicillin-resistant Staphylococcus aureus ATCC 15187 at 4 to 6 times MIC incubated for 24 hrs by absorbance based method relative to control; assay type: functional
Staphylococcus aureus [9] = experiment: Induction of morphological disruption in Staphylococcus aureus ATCC 29213 at 1 to 2 times MIC incubated for 2 to 6 hrs by SEM analysis; assay type: functional, organism-based; conditions: time 2-6 hrs
Method in brief: (§1)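 Bacteria incubated for 2 h and 6 h at 1×, 2× and 4× MIC, with vancomycin and daptomycin at 1× and 2× MIC and untreated cells; cell morphology imaged by scanning electron microscopy.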

Staphylococcus aureus [10] = experiment: Induction of morphological disruption in methicillin-resistant Staphylococcus aureus ATCC 15187 at 1 to 2 times MIC incubated for 2 to 6 hrs by SEM analysis; assay type: functional, organism-based; conditions: time 2-6 hrs; method in brief: as §1
Staphylococcus aureus [11] = experiment: Disruption of cell membrane integrity in Staphylococcus aureus ATCC 29213 assessed as red fluorescence at 2 times MIC incubated for 2.5 hrs by DAPI/PI staining based fluorescence microscopy; assay type: functional, organism-based
Method in brief: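 Bacteria treated at 1× and 2× MIC, with vancomycin 2× MIC as control and an untreated blank; stained with DAPI (all cells) and propidium iodide (membrane-damaged cells); imaged by fluorescence microscopy, red PI signal taken as membrane damage.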

Staphylococcus aureus [12] = experiment: Antibacterial activity against methicillin-resistant Staphylococcus aureus ATCC 15187 infected in male […] mouse assessed as reduction in bacterial load in lung at 50 mg/kg measured after 24 hrs by colony counting method; assay type: functional, organism-based
Method in brief: (§2)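 Mouse peritonitis model: 0.1 ml MRSA suspension (10^8 CFU ml−1) given intraperitoneally; treatment intraperitoneal at 50 or 100 mg kg−1 at 2 and 5 h post-infection, with saline and vancomycin (50 mg kg−1) controls; killed at 24 h; kidney and lung homogenates plated on Mueller–Hinton agar with 20 μg ml−1 ciprofloxacin, 24 h; CFU ml−1; unpaired t-test.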

Staphylococcus aureus [13] = experiment: Antibacterial activity against methicillin-resistant Staphylococcus aureus ATCC 15187 infected in male […] mouse assessed as reduction in bacterial load in kidney at 50 mg/kg measured after 24 hrs by colony counting method; assay type: functional, organism-based; method in brief: as §2

`CN[C@H](CC(C)C)C(=O)N[C@H]1C(=O)N[C@@H](CC(N)=O)C(=O)N[C@H]2C(=O)N[C@H]3C(=O)N[C@H](C(=O)N[C@H](C(=O)O)c4cc(O)cc(O)c4-c4cc3ccc4O)[C@H](O)c3ccc(c(Cl)c3)Oc3cc2cc(c3O[C@@H]2O[C@H](CO)[C@@H](O)[C@H](O)[C@H]2O[C@H]2C[C@](C)(N)[C@H](O)[C@H](C)O2)Oc2ccc(cc2Cl)[C@H]1O` [VANCOMYCIN] was tested, and the inhibition (Staphylococcus aureus [1]) was “inactive”, the inhibition (Staphylococcus aureus [2]) was “inactive” and the Activity (Staphylococcus aureus [3]) was 40%. For the same compound, the MIC (Staphylococcus aureus [4]) was 0.25 µg/mL (≈ 0.173 µM), the MIC (Staphylococcus aureus [5]) was 0.25 µg/mL (≈ 0.173 µM) and the MIC (Staphylococcus aureus [6]) was 0.25 µg/mL (≈ 0.173 µM). The MIC (Staphylococcus aureus [7]) was 0.56 µg/mL (≈ 0.386 µM), the Activity (Staphylococcus aureus [8]) was 40% and the Activity (Staphylococcus aureus [9]) was “Active”. For the same compound, the Activity (Staphylococcus aureus [10]) was “Active”, the Activity (Staphylococcus aureus [11]) was “Active” and the Activity (Staphylococcus aureus [12]) was “Active”. The Activity (Staphylococcus aureus [13]) was “Active”.
